Key:
Leishmania major = test: Antileishmanial activity against Leishmania major DESTO promastigotes after 72 hrs; type: functional, organism-based
Method in brief: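 Log-phase promastigotes grown at 22-25 °C in RPMI-1640 with 10% heat-inactivated FBS, seeded at 1 × 10^6 cells/mL. Compounds were taken from a 1 mg/mL stock (DMSO, then complete medium), serially diluted, and incubated 21-22 °C for 72 h. Viable parasites were counted microscopically in a Neubauer chamber, and IC50 was derived by curve fitting. Run in duplicate.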

NIH3T3 = test: Cytotoxicity against mouse 3T3 cells after 72 hrs by MTT assay; type: cell-based
Method in brief: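 Mouse fibroblasts were kept in DMEM with 5% FBS, penicillin and streptomycin at 37 °C under 5% CO2, seeded at 3 × 10^4 cells/mL, and left overnight. Fresh medium holding a compound concentration series was added for 72 h. MTT (2 mg/mL) was added for 4 h, then DMSO, and formazan was read at 540 nm. The value is the concentration giving 50% growth inhibition.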

[1] = Mus musculus, NIH3T3, 72 h, read-out: IC50

| IC50 (Leishmania major) | Structure (SMILES) | IC50 (NIH3T3; [1]) | IC50 (NIH3T3; nih3t3) |
| --- | --- | --- | --- |
| 93.65 µmol | CO[C@H]1C[C@@H](C)[C@H]2[C@H](C[C@@]3(C)[C@@H]4C[C@H](O)[C@H]5C(C)(C)[C@@H](O[C@@H]6OC[C@@H](O)[C@@H](O)[C@H]6O)CC[C@@]56C[C@@]46CC[C@]23C)O1 | 52.4 µM | – |
| 0.54 µmol | C[C@@H]1[C@H](O)[C@@H](C)/C=C/C=C/C=C/C=C/C=C/C=C/C=C/[C@H](O[C@@H]2O[C@H](C)[C@@H](O)[C@H](N)[C@@H]2O)C[C@@H]2O[C@](O)(C[C@@H](O)C[C@@H](O)[C@H](O)CC[C@@H](O)C[C@@H](O)CC(=O)O[C@H]1C)C[C@H](O)[C@H]2C(=O)O [AMPHOTERICIN B] | – | – |
| 64.35 µmol | C[C@@H]1C[C@@]2(O[C@H]3C[C@@]4(C)[C@@H]5C[C@H](O)[C@H]6C(C)(C)[C@@H](O[C@@H]7OC[C@@H](O)[C@@H](O)[C@H]7O)CC[C@@]67C[C@@]57CC[C@]4(C)[C@@H]13)O[C@H](O)[C@]1(C)O[C@H]21 | > 100 µM | – |

More lines, now with the values behind:

| Structure (SMILES) | IC50 (Leishmania major) | IC50 (NIH3T3; [1]) | IC50 (NIH3T3; nih3t3) |
| --- | --- | --- | --- |
| N=C(N)c1ccc(OCCCCCOc2ccc(C(=N)N)cc2)cc1 [PENTAMIDINE] | 4.32 µmol | – | – |
| CC(C)(O)[C@@H]1CC[C@](C)([C@H]2[C@@H](O)C[C@@]3(C)[C@@H]4C[C@H](O)[C@H]5C(C)(C)[C@@H](O[C@@H]6OC[C@@H](O)[C@H](O)[C@H]6O)CC[C@@]56C[C@@]46CC[C@]23C)O1 | 56.51 µmol | – | 19.51 µmol |
| C[C@@H]1C[C@@H]([C@H](O)CC2CC(=O)NC(=O)C2)C(=O)[C@@H](C)C1 [CYCLOHEXIMIDE] | – | – | 0.912 µmol |
| CC(C)(O)[C@@H]1CC[C@](C)([C@@H]2[C@@H](O)C[C@@]3(C)[C@@H]4C[C@H](O)[C@H]5C(C)(C)[C@@H](O)CC[C@@]56C[C@@]46CC[C@]23C)O1 | 108 µM | > 100 µM | – |

Source: ChEMBL document CHEMBL1156659, “Cycloartane triterpenoids from Astragalus bicuspis” (J Nat Prod, 2008)
